Legend:
[1] = tested on: esterase; test: Stability of compound assessed as pig liver esterase mediated hydrolysis by measuring half life at 50 uM by HPLC analysis; type: ADME, Sus scrofa
In short: (§1)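 Compounds incubated with pig liver esterase, cell culture medium or MCF-7 cell extracts; decomposition followed by HPLC with direct injection of the biological medium, no sample pretreatment; half-lives determined; hydrolysis metabolite identified by co-injection with authentic sample.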

[2] = Stability of compound in culture media assessed as compound hydrolysis by measuring half life at 50 uM by HPLC analysis; type: physicochemical; in short: as §1
[3] = Stability of compound in MCF7 cell extract assessed as compound hydrolysis by measuring half life at 50 uM by HPLC analysis; type: physicochemical; settings: human; in short: as §1
[4] = Drug metabolism assessed as compound hydrolysis by measuring 2-(6-hydroxy-3-oxo-3H-xanthen-9-yl)-5-((1-((2R,4S,5R)-4-hydroxy-5-(hydroxymethyl)tetrahydrofuran-2-yl)-2-oxo-1,2-dihydropyrimidin-4-yl)carbamoyl)benzoic acid formation; type: ADME; in short: as §1
[5] = Drug localization in mitochondria of human MCF7 cells at 50 uM incubated for 24 hrs by MitoTracker red CMXRos staining based confocal fluorescence microscopy; type: ADME; settings: mcf7, 24 h
In short: (§2)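 MCF-7 cells incubated 24 h at 37 °C with 50 μM fluorescein-labelled compound; mitochondria stained with 200 nM MitoTracker red CMXRos and nuclei with Hoechst 33342 (10 μg/mL final); cells washed twice with medium, then imaged by confocal microscopy (488 nm fluorescein, 561 nm MitoTracker, 760 nm Hoechst, 63×/1.4 oil objective); untreated cells as control.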

[6] = Drug localization in mitochondria of human MCF7 cells assessed as appearance of green and red overlapped superimposed images at 100 uM incubated for 24 hrs by MitoTracker red CMXRos staining based super-resolution confocal fluorescence microscopy; type: ADME; settings: mcf7, 24 h
In short: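 Living MCF-7 cells treated 24 h with 100 μM fluorescein-labelled compound, stained with 100 nM MitoTracker red CMXRos and Hoechst 33342 (10 μg/mL final), washed twice with medium; Airyscan super-resolution confocal imaging (488/561/405 nm, 63×); co-localization judged from overlapping green and red areas in superimposed images; untreated cells as control.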

[7] = Cytotoxicity against human MCF7 cells assessed as cell viability upto 50 uM measured after 72 hrs by MTT assay relative to control; type: toxicity, cell-based; settings: read-out: Activity
In short: (§3)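 MCF-7 breast cancer cells exposed to test compounds at a range of concentrations (up to 100 μM) for 72 h; cell viability measured and expressed as percentage viability or cell death relative to untreated control.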

[8] = Cytotoxicity against human MCF7 cells assessed as cell viability at 100 uM measured after 72 hrs by MTT assay relative to control; type: toxicity, cell-based; settings: read-out: Activity; in short: as §3
[9] = Drug concentration in living human MCF7 cells at 5 uM incubated for 24 hrs by flow cytometry analysis; type: ADME, cell-based; settings: mcf7, 24 h
In short: (§4)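 Living MCF-7 cells incubated 24 h with test compounds at different concentrations; fluorescein-labelled compound uptake quantified by flow cytometry as percentage internalization; mean ± SEM of three independent experiments.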

[10] = Drug concentration in living human MCF7 cells at 10 uM incubated for 24 hrs by flow cytometry analysis; type: ADME, cell-based; settings: mcf7, 24 h; in short: as §4
[11] = Drug concentration in living human MCF7 cells at 25 uM incubated for 24 hrs by flow cytometry analysis; type: ADME, cell-based; settings: mcf7, 24 h; in short: as §4
[12] = Drug concentration in living human MCF7 cells at 50 uM incubated for 24 hrs by flow cytometry analysis; type: ADME, cell-based; settings: mcf7, 24 h; in short: as §4
[13] = Drug accumulation in living human MCF7 cells at 25 uM incubated for 24 hrs by flow cytometry analysis; type: ADME, cell-based; settings: mcf7, 24 h; in short: as §4
[14] = Drug localization in cytoplasm of human MCF7 cells at 50 uM incubated for 24 hrs by confocal fluorescence microscopy; type: ADME, subcellular; settings: mcf7, 24 h; in short: as §2
[15] = Drug internalization in living human MCF7 cells at 5 uM incubated for 24 hrs by flow cytometry analysis; type: ADME, cell-based; settings: mcf7, 24 h; in short: as §4
[16] = Drug internalization in living human MCF7 cells at 10 uM incubated for 24 hrs by flow cytometry analysis; type: ADME, cell-based; settings: mcf7, 24 h; in short: as §4
[17] = tested on: MCF7; test: Cytotoxicity against human MCF7 cells assessed as cell death at 10 uM measured after 72 hrs by MTT assay relative to control; type: toxicity, cell-based; settings: mcf7, 72 h; in short: as §3
[18] = tested on: MCF7; test: Cytotoxicity against human MCF7 cells assessed as cell death at 50 uM measured after 72 hrs by MTT assay relative to control; type: toxicity, cell-based; settings: mcf7, 72 h; in short: as §3
[19] = Drug internalization in living human MCF7 cells at 50 uM incubated for 24 hrs by flow cytometry analysis; type: ADME, cell-based; settings: mcf7, 24 h; in short: as §4
[20] = Stability of compound in culture media assessed as compound hydrolysis at 50 uM by HPLC analysis; type: physicochemical; in short: as §1

SMILES	half-life at 50 µM [1]	half-life at 50 µM [2]	half-life at 50 µM [3]	Drug uptake [5]	Drug uptake [9]	Drug uptake [10]	Drug uptake [11]	Drug uptake [12]	Drug uptake [13]	also measured
Nc1ccn([C@H]2C[C@H](O)[C@@H](COC(=O)CCCCCCCCC[P+](c3ccccc3)(c3ccccc3)c3ccccc3)O2)c(=O)n1.O=C(O)C(F)(F)F.O=C([O-])C(F)(F)F	< 15 min	> 1070 min	> 504 min	–	–	–	–	–	–	–
O=C(CCCCC[P+](c1ccccc1)(c1ccccc1)c1ccccc1)OC[C@H]1O[C@@H](n2ccc(NC(=O)c3ccc(-c4c5ccc(=O)cc-5oc5cc(O)ccc45)c(C(=O)O)c3)nc2=O)C[C@@H]1O.O=C([O-])C(F)(F)F	–	–	–	–	0.4%	0.8%	3%	17%	–	Activity [17]: 61%; Activity [18]: 44%; Drug uptake [19]: 17%
Nc1ccn([C@H]2C[C@H](O)[C@@H](COC(=O)CC[P+](c3ccccc3)(c3ccccc3)c3ccccc3)O2)c(=O)n1.O=C(O)C(F)(F)F.O=C([O-])C(F)(F)F	< 15 min	–	> 504 min	–	–	–	–	–	–	Stability [20]: Unstable

More lines, main results first:

half-life at 50 µM [1]	half-life at 50 µM [2]	half-life at 50 µM [3]	Drug uptake [5]	Drug uptake [9]	Drug uptake [10]	Drug uptake [11]	Drug uptake [12]	Drug uptake [13]	SMILES	also measured
< 15 min	> 1070 min	> 504 min	Active	3%	24%	96%	100%	96%	O=C(CCCCCCCCC[P+](c1ccccc1)(c1ccccc1)c1ccccc1)OC[C@H]1O[C@@H](n2ccc(NC(=O)c3ccc(-c4c5ccc(=O)cc-5oc5cc(O)ccc45)c(C(=O)O)c3)nc2=O)C[C@@H]1O.O=C([O-])C(F)(F)F	Drug metabolism [4]: Metabolite_Detected; Drug uptake [6]: Active; viability at 72 h, up to 50 µM [7]: 84%; viability at 72 h, 100 µM [8]: 60%
–	–	–	Not Active	2%	12%	62%	87%	62%	O=C(Nc1ccn([C@H]2C[C@H](O)[C@@H](CO)O2)c(=O)n1)c1ccc(-c2c3ccc(=O)cc-3oc3cc(O)ccc23)c(C(=O)O)c1	Drug uptake [14]: Active
–	–	–	Active	27%	61%	96%	99%	> 95%	O=C(CC[P+](c1ccccc1)(c1ccccc1)c1ccccc1)OC[C@H]1O[C@@H](n2ccc(NC(=O)c3ccc(-c4c5ccc(=O)cc-5oc5cc(O)ccc45)c(C(=O)O)c3)nc2=O)C[C@@H]1O.O=C([O-])C(F)(F)F	Drug uptake [14]: Active; Drug uptake [15]: 27%; Drug uptake [16]: 61%
< 15 min	> 1070 min	> 504 min	–	–	–	–	–	–	Nc1ccn([C@H]2C[C@H](O)[C@@H](COC(=O)CCCCC[P+](c3ccccc3)(c3ccccc3)c3ccccc3)O2)c(=O)n1.O=C(O)C(F)(F)F.O=C([O-])C(F)(F)F	–
